PLC-gamma1 inh – PLC-gamma1 (human) inhibition, primary screen; purified PLC-gamma1, fluorogenic substrate, fluorescence; 370,000 tested, 0.84% active; AID 720700; inhibition, % at 12.2 µM; P19174; in the data active means inhibition above about 9.5%
ASAP1 GAP inh – ASAP1 ArfGAP inhibition | ASAP1-stimulated ARF1 GTP hydrolysis, GDP FP detection | inhibition, % at 16.5 µM | 360,000 tested, 0.19% active; in the data active means inhibition above about 25%;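 further: 0% = vehicle with enzyme and substrate and 100% = no enzyme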
Target sequence (Q9ULH1 325-724 limits assumed): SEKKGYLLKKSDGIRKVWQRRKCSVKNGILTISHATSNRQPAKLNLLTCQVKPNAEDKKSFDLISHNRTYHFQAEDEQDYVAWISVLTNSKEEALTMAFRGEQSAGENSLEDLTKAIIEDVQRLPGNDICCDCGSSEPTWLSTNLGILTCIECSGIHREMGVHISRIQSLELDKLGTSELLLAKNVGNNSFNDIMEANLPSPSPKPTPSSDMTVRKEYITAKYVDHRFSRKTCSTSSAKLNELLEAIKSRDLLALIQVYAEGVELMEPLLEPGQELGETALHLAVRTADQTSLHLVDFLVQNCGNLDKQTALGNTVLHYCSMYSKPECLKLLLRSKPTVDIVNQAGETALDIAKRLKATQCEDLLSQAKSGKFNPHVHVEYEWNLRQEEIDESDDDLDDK
ARFGAP1 inh – rat ARFGAP1 inhibition. inhibition, % at 16.5 µM. Arfgap1-stimulated ARF1 GTP hydrolysis, GDP FP detection. 360,000 tested, 0.26% active. AID 651572. Q62848;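 active means inhibition above a per-plate limit, mean inhibition of low control wells plus 3 SD, cut at about 25% in these data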;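 further: 0% = DMSO wells with enzyme and 100% = wells lacking Arfgap1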
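Assay system: Rat Arfgap1 GAP domain (His6, aa 1-136), purified enzyme | Buffer or medium: HEPES 25 mM pH 7.5, NaCl 150 mM, MgCl2, DTT | Schedule: GTP hydrolysis reaction 2 h at 25 °C | Signal: FP of antibody-bound GDP Alexa 633 tracer, ex 620/em 688 nm | Measure: Percent inhibition of Arfgap1-stimulated GTP hydrolysis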
sPLA2-III inh – Blocks human group III sPLA2 activity. QFRET BODIPY PC-A2 liposome hydrolysis, fluorescence. inhibition, % at 12.2 µM. 370,000 tested, 0.56% active;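 active means inhibition above mean plus 3 SD of compounds lying within the high and low control bounds, cut at about 19% in these data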;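 further: 0% = median of test compound wells and 100% = no enzyme DMSO wells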
PLC-beta3 inh – inhibitors of human phospholipase C beta3; Q01970; Purified PLC-beta3, fluorogenic substrate, fluorescence; inhibition, % at 12.2 µM; 370,000 tested, 0.18% active; AID 720704; in the data active means inhibition above about 11%;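 further: 0% = median of compound wells on plate and 100% = full blocker control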
sPLA2 confirm – human GIII-sPLA2 inhibition, confirmation; shares compounds with sPLA2-III inh; inhibition, % at 12.2 µM; recombinant hGIII-sPLA2, BODIPY PC-A2 QFRET fluorescence; 2,000 tested, 34% active;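 active means mean inhibition across triplicates above the hit cutoff set in the earlier primary screen, cut at about 19% in these data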;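 further: 0% = enzyme with DMSO and 100% = DMSO wells lacking enzyme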
535nm interf – optically interferes with 535nm fluorescence in sPLA2 counter-screen; shares compounds with sPLA2-III inh; inhibition, % at 12.2 µM; AID 743282; 2,000 tested, 8.5% active; BODIPY FL product fluorescence interference, QFRET;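 active means average inhibition above the solvent-only control mean plus 3 SD, cut at about 6% in these data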;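 further: 0% = DMSO with substrate plus product and 100% = DMSO with substrate alone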
Numbers without * were called inactive. Most compounds without a hit are left out; they make up all but 1.9% or so of the library.

For CC1CCc2nc3sc4c(c3c(N)c2C1)CCCC4 (stereo not given) the results were PLC-gamma1 inh -13.1, ASAP1 GAP inh 2.1, ARFGAP1 inh 6.8, sPLA2-III inh 19.6*, PLC-beta3 inh -18.0, sPLA2 confirm 11.2 and 535nm interf -5.2.
For CC(=O)Nc1ccc(-c2csc(NNC(=O)c3ccccc3)n2)cc1 the results were PLC-gamma1 inh -14.7, ASAP1 GAP inh 7.6, ARFGAP1 inh -9.7, sPLA2-III inh 32.7*, PLC-beta3 inh -18.0, sPLA2 confirm 21.6* and 535nm interf 4.4.
C=CCNC(=S)N/N=C/c1cn(C)c2ccccc12 was read as PLC-gamma1 inh -2.5, ASAP1 GAP inh -7.1, ARFGAP1 inh -12.0, sPLA2-III inh 10.5 and PLC-beta3 inh -2.6.
O=C(CSc1nncn1-c1ccccc1)NC1CCCc2ccccc21 (stereo not given) was read as PLC-gamma1 inh -0.6, ASAP1 GAP inh -11.7, ARFGAP1 inh -1.1, sPLA2-III inh 2.4 and PLC-beta3 inh 1.6.
Screening COC(=O)C1=C(C)N(Cc2ccccc2C(F)(F)F)C(=NCc2ccc(OC)cc2)NC1c1ccc(F)cc1 (stereo not given) returned PLC-gamma1 inh 4.4, ASAP1 GAP inh 3.4, ARFGAP1 inh 8.2, sPLA2-III inh -10.4 and PLC-beta3 inh 6.3.
`CCc1ccc(CCNC(=O)OC2CC3CC2[C@H]2CCCCN2C3)cc1` (stereo not given in full) gave PLC-gamma1 inh 1.0, sPLA2-III inh 10.5 and PLC-beta3 inh -2.3.
`S=C(Nc1cccc(Cl)c1)Nc1ccccc1Oc1ccccc1` gave PLC-gamma1 inh 3.5, ASAP1 GAP inh 15.6, ARFGAP1 inh 1.9, sPLA2-III inh 11.0 and PLC-beta3 inh 0.8.
`N#CC(C#N)=c1ccc2c(c1)NC1(CCCCC1)N=2` gave PLC-gamma1 inh -14.0, ASAP1 GAP inh 5.0, ARFGAP1 inh -5.0, sPLA2-III inh 38.3*, PLC-beta3 inh -20.9, sPLA2 confirm 60.9* and 535nm interf 18.5*.
COCCn1cnc2c(c1=O)c1nc3ccccc3nc1n2/N=C/c1ccco1 was read as PLC-gamma1 inh -4.7, ASAP1 GAP inh -6.4, ARFGAP1 inh 2.3, sPLA2-III inh 19.4*, PLC-beta3 inh -18.0, sPLA2 confirm 5.3 and 535nm interf -8.9.
Screening CCS(=O)(=O)Nc1ccc2c(c1)C(=O)N(C)[C@@H]1CC[C@H](CC(=O)N[C@@H]3CCN(Cc4ccccc4)C3)O[C@H]1CO2 returned PLC-gamma1 inh 2.9, sPLA2-III inh 20.0*, PLC-beta3 inh -2.2, sPLA2 confirm -0.7 and 535nm interf -11.7.
`COc1ccc(/C=C/C(=O)NC(=S)Nc2ccc(C(=O)O)cc2)cc1` gave PLC-gamma1 inh 0.6, ASAP1 GAP inh 4.0, ARFGAP1 inh -5.2, sPLA2-III inh 19.9*, PLC-beta3 inh -6.2, sPLA2 confirm 2.5 and 535nm interf -6.1.
Screening C/C(=N\NC(=O)c1ccccc1F)c1ccc2c(c1)Nc1ccccc1S2 returned PLC-gamma1 inh -22.1, ASAP1 GAP inh 6.2, ARFGAP1 inh 2.6, sPLA2-III inh 20.4*, PLC-beta3 inh -25.2, sPLA2 confirm 44.6* and 535nm interf 10.1*.
For Cc1sc2cc3c(c(C(=O)c4ccccc4)[n+]2c1C)-c1cccc2cccc-3c12 the results were PLC-gamma1 inh -69.7, ASAP1 GAP inh -2.4, ARFGAP1 inh 0.1, sPLA2-III inh 19.0 and PLC-beta3 inh -90.8.
Screening Cc1ccn2c(Nc3ccccc3)c(-c3ccccn3)nc2c1 returned PLC-gamma1 inh -10.9, ASAP1 GAP inh 2.7, ARFGAP1 inh 8.5, sPLA2-III inh 20.4*, PLC-beta3 inh -18.6, sPLA2 confirm 18.1 and 535nm interf -28.0.
Cc1ccc(NC(=O)OCCCN2C(=O)CCC23CCC(C)CC3)cc1C (stereo not given) was read as PLC-gamma1 inh 3.2, sPLA2-III inh -10.0 and PLC-beta3 inh 2.8.
For Cc1ccccc1-c1nnc(CN2CCN(C(=O)c3ccco3)CC2)o1 the results were PLC-gamma1 inh -2.0, ASAP1 GAP inh 2.4, ARFGAP1 inh 4.8, sPLA2-III inh 0.0 and PLC-beta3 inh -6.2.

Compound activity: PubChem BioAssay, The Scripps Research Institute Molecular Screening Center
